hIAP block = human IAP inhibition; P09923; purified IAP, CDP-Star luminescence, 30 min; inhibition, % at 10 µM; 330,000 tested, 0.12% active; AID 2544;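 active = inhibition reaching a set limit with compound at 10 µM in the primary screen, cut at about 35% in these data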;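 note: plate controls were DMSO wells with enzyme for no effect and no-enzyme buffer wells for full effect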
Target sequence (P09923 whole entry, looked up): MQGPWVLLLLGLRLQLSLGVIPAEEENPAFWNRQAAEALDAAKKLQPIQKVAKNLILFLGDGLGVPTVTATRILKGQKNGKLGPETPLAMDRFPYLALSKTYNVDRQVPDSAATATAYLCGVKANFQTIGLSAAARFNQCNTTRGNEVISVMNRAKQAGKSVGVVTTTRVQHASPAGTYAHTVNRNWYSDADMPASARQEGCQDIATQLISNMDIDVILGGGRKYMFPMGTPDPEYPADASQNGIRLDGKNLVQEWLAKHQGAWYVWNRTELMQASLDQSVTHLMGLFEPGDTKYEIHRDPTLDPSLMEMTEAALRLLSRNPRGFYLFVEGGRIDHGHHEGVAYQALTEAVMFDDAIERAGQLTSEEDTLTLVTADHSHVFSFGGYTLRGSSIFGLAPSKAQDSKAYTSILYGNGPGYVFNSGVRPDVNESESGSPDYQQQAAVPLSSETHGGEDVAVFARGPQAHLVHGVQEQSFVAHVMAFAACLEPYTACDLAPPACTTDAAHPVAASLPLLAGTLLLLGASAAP
mIAP activ = increases mouse intestinal alkaline phosphatase activity | muIAP, CDP-Star luminescence, 30 min; hits give high values; 1 = vehicle-only enzyme signal, 0 = enzyme-free wells | activation factor at 10 µM | 330,000 tested, 0.24% active;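 active = activation factor of at least 2 at 20 µM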
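Assay system: mouse IAP enzyme / Compound: DMSO-dissolved test compounds / Timing: 30 min, room temperature / Measured by: luminescence from enzymatic CDP-Star hydrolysis / Control set: DMSO-only wells, enzyme-free buffer wells as negative control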
mIAP block = mouse IAP inhibition | purified mouse IAP, CDP-Star luminescence, 30 min | inhibition, % at 10 µM | 330,000 tested, 0.2% active | AID 2806;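 active = inhibition of at least 40% at 10 µM in the primary screen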;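 note: plate controls were DMSO with enzyme for no effect and no enzyme wells for full effect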
hIAP act = increases human intestinal alkaline phosphatase activity | purified human IAP, CDP-Star luminescence, 30 min; hits give high values; 1 = vehicle-only enzyme, 0 = enzyme-free background | activation factor at 10 µM | 330,000 tested, 0.16% active | AID 2524;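 active = activation factor of the enzyme at least 2-fold when tested at 20 µM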
bIAP act = increases bovine intestinal alkaline phosphatase activity. activation factor at 20 µM. 200,000 tested, 0.17% active. purified bovine IAP, CDP-star luminescence, 30 min; hits give high values; fold of DMSO-control signal, blank-subtracted;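 active = activation factor of 2 or more at 20 µM, a signal rise over negative controls twice the positive control's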
bIAP inh = blocks bovine intestinal alkaline phosphatase activity. purified bovine IAP, CDP-star luminescence, 30 min. inhibition, % at 20 µM. 190,000 tested, under 10 active;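 active = over 50% inhibition of intestinal alkaline phosphatase at 20 µM in the single-dose screen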
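System: purified bovine intestinal alkaline phosphatase (IAP) enzyme; Input: IAP diluted 1/65,000,000 in the well; Measured by: CDP-star luminescence signal; Compound dosing: 20 µM single dose; Incubation: 30 min reaction at room temperature.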
mIAP inh confirm = mouse IAP inhibition confirmation | shares compounds with mIAP block | purified mouse IAP, CDP-Star luminescence, 30 min | inhibition, % at 10 µM | 11,000 tested, 4.7% active | AID 434971;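 active = inhibition of at least 40% at 10 µM in either of the two replicates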;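 note: plate controls were DMSO wells with enzyme for no effect and buffer wells lacking enzyme for full effect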
* hit, by the source's call; i = inactive; · = not tested or not shown. Only some compounds are listed: those with a hit (about 0.79% of all), similar ones and a draw of the others.

SMILES | hIAP block | mIAP activ | mIAP block | hIAP act | bIAP act | bIAP inh | mIAP inh confirm
Cn1c(=O)c2ncn(CC(=O)O)c2n(C)c1=O | -4 | 1.1 | -10 | 1 | · | · | ·
CCn1c(CNc2nc3ccccc3n2C(C)C)nc2ccccc21 | -21 | 2* | -100 | 1.2 | 3.1* | -210 | -97
COc1ccc(N=C2NC(=O)/C(=C\C=C\c3ccco3)S2)cc1 | 6 | 0.65 | 35 | 0.94 | 0.9 | 14 | ·
Cc1nc([N+](=O)[O-])c(Sc2nc3ccccc3n2C)n1Cc1ccccc1 | 7 | 0.94 | 6 | 0.93 | 1 | 0 | ·
CC(C)=CCc1c(O)c(CC=C(C)C)c2c(c1O)-c1cc(O)c(O)cc1CC2 | 0 | 0.38 | 62* | 1 | · | · | 60*
Cn1c(CNC(=O)CNC(=O)c2ccccc2F)cc(=O)n(C)c1=O | 8 | 0.97 | 3 | 0.92 | · | · | ·
O=C(NN1C(=O)/C(=C/C=C/c2ccco2)SC1=S)c1ccncc1 | 6 | 0.23 | 77* | 0.94 | · | · | 77*
Cc1ccccc1N1CCN(C2CCCN(C(=O)CCC3(C)CC3)C2)CC1 (stereo unspecified) | -21 | 0.97 | 2 | 1.2 | · | · | ·
CCC1CCC(NC(=O)Nc2cccc(OC)c2)CC1 (stereo unspecified) | -19 | 2.2* | -120 | 1.2 | 1.1 | -14 | -137
CC1CCCC(NC(=S)Nc2ccc(SC(F)F)cc2)C1C (stereo unspecified) | -15 | 8.1* | i | 1.1 | 0.8 | 24 | -109
Cc1cccc(NC(=O)NC2CCCc3ccccc32)c1 (stereo unspecified) | 7 | 2.7* | -168 | 0.93 | · | · | -236
CCCOc1ccc(C(=O)Nc2ccc(S(=O)(=O)N3C[C@@H]4C[C@@H](C3)c3cccc(=O)n3C4)cc2)cc1 | 9 | 1.2 | -25 | 0.91 | · | · | ·
C[C@@H]1O[C@@H](O[C@H]2[C@H](O)[C@@H](O)[C@H](Oc3c(-c4ccc(O)c(O)c4)oc4cc(O)cc(O)c4c3=O)O[C@@H]2CO)[C@H](O)[C@H](O)[C@H]1O | 22 | 0.42 | 58* | 0.79 | · | · | 48*
C[C@@H]1CN([C@@H](C)CO)C(=O)c2cccc(NC(=O)Nc3ccc(F)cc3)c2O[C@@H]1CN(C)Cc1ccc(Oc2ccccc2)cc1 | 15 | 4.3* | -333 | 0.85 | · | · | -117
O=c1cc(-c2ccc(O)cc2)oc2cc(O)c(C3OC(CO)C(O)C(O)C3O)c(O)c12 (stereo unspecified) | 0 | 0.49 | 50* | 1 | 0.9 | 11 | 47*
CCN1C(=O)/C(=C2\SC(=S)N(NC(=O)c3cccnc3)C2=O)c2ccccc21 | -18 | 0.51 | 49* | 1.2 | · | · | 64*
CCC1=NN2C(=N)/C(=C\c3ccc(SCc4ccco4)o3)C(=O)N=C2S1 | 17 | 0.26 | 74* | 0.83 | 0.9 | 13 | 72*
c1ccc2c(c1)NCCS2 | -13 | 1.1 | -7 | 1.1 | 1.1 | -7 | ·
C=CC[C@@H](CC(=O)NCCO)C(=O)N[C@H](COC(=O)[C@H](CC=C)CC(=O)OC(C)(C)C)Cc1c[nH]c2ccccc12 | -4 | 1.1 | -7 | 1 | · | · | ·
Cc1cc(NS(=O)(=O)c2ccc(Nc3nc(-c4sc(N)nc4C)cs3)cc2)no1 | 0 | 0.56 | 44* | 1 | 1.3 | -27 | 59*
CN(C)Cc1c(C(=O)N/N=C/CCc2ccccc2)nnn1-c1nonc1N | -16 | 0.97 | 3 | 1.2 | · | · | ·
NNC(=O)c1oc2nc(-c3ccco3)cc(-c3ccco3)c2c1N | 8 | 0.38 | 62* | 0.92 | · | · | 72*
Cc1ccc(C)c(NC(=S)NCCSc2ccc(Cl)cc2)c1 | -5 | 1.9 | -87 | 1.1 | 0.6 | 36 | ·
CC(C)(C)c1ccc(/C=N/NC(=S)Nc2cccnc2)cc1 | -3 | 1 | -1 | 1 | 1 | -3 | ·
CCN1CCN(c2ccc(S(=O)(=O)N3CCOCC3)cc2NC(=O)/C=C/c2ccc([N+](=O)[O-])cc2)CC1 | -10 | 0.97 | 3 | 1.1 | · | · | ·
SMILES | hIAP block | mIAP activ | mIAP block | hIAP act | bIAP act | bIAP inh | mIAP inh confirm
O=C(NCC1CCN(Cc2ccccc2F)CC1)Nc1ccccc1F | -7 | 1.3 | -30 | 1.1 | · | · | ·
O=C(CN1CCCC1)N/N=C/c1c(O)ccc2ccccc12 | -66 | 0.95 | 5 | 1.7 | · | · | ·
c1coc(CSSCc2ccco2)c1 | -2 | 0.29 | 71* | 1 | · | · | 75*
CC1(C)OC(=O)C(=Cc2ccc(-c3ccc(S(N)(=O)=O)cc3)o2)C(=O)O1 | 1 | 0.36 | 64* | 0.99 | 1.2 | -16 | 79*
CN1CCN(NC(=O)Nc2cc(Cl)cc(Cl)c2)CC1 | -21 | 2.4* | -143 | 1.2 | · | · | -120
O=C(CSc1nc2nn(-c3ccccc3)c(=O)c-2c2n1CCCCC2)c1ccc(O)c(O)c1 | 24 | 0.24 | 76* | 0.76 | · | · | 81*
CC/C(C)=N/Nc1nc2c(c(=O)[nH]c(=O)n2C)n1CCc1ccccc1 | -16 | 0.59 | 41* | 1.2 | 1 | 2 | 47*
O=C(N/N=C/c1ccc([N+](=O)[O-])o1)c1ccncc1 | -14 | 0.57 | 43* | 1.1 | · | · | 48*
COc1cccc(NC(=O)c2ccc(-n3cnnn3)cc2)c1 | -13 | 1 | -2 | 1.1 | · | · | ·
O=S(=O)(c1ccc(NC(=S)Nc2ccccc2)cc1)N1CCOCC1 | -6 | 1 | -1 | 1.1 | 1 | 2 | ·
COc1ccc(CC(=O)NNC(=O)c2cc(C)[nH]n2)cc1 | -43 | 0.79 | 21 | 1.4 | · | · | ·
NC(=O)c1sc2nc3c(c(-c4ccco4)c2c1N)CCC3 | -8 | 0.57 | 43* | 1.1 | 0.9 | 11 | 57*
COc1ccc(NC(=O)NC[C@@H]2CC[C@@H](Cc3ccc(-c4ccccc4)cc3)O2)cc1 | · | 2.7* | -171 | · | · | · | -182
O=C(N/N=C/c1ccc([N+](=O)[O-])o1)c1cc2ccccc2o1 | 7 | 0.6 | 40* | 0.93 | · | · | 59*
COc1ccccc1NC(=O)CCNS(=O)(=O)c1ccc2[nH]c(=O)oc2c1 | -21 | 0.59 | 41* | 1.2 | · | · | 74*
O=C(Cc1ccc2c(c1)OCO2)NN=Cc1ccc([N+](=O)[O-])o1 | -15 | 0.46 | 54* | 1.2 | · | · | 69*
CCC(C)NC(=O)Nc1ccc2c(c1)N(C)C(=O)c1ccccc1S2 (stereo unspecified) | -6 | 3.4* | -240 | 1.1 | 3.6* | -260 | -100
O=C(O)C(Cc1ccccc1)NC(=O)C(Cc1ccccc1)NC(=O)C12CC3CC(CC(C3)C1)C2 (stereo unspecified) | 22 | 1.1 | -13 | 0.78 | · | · | ·
O=C(N/N=C/c1cccs1)c1[nH]ncc1Br | -29 | 0.96 | 4 | 1.3 | · | · | ·
C=CCc1c(C)nc2c(C)cccc2c1SC(=N)N | -18 | 0.97 | 3 | 1.2 | · | · | ·
S=C(NCc1ccncc1)Nc1cccc(Cl)c1 | -2 | 1 | 0 | 1 | 0.7 | 28 | ·
CCOC(=O)c1sc(NC(=O)CSc2nc(C)cc(-c3ccccc3)n2)c(C#N)c1C | 0 | 0.82 | 18 | 1 | 0.9 | 15 | ·

Screening data deposited in PubChem BioAssay by Sanford-Burnham Center for Chemical Genomics.
